pIC50: −log10 of the molar value.
System: not listed separately
Experiment: Area under curve was determined using 20%aqueous hydroxypropyl-beta-cyclodextrin (HPbetaCD) as vehicle. Compound was administered intravenously to nude mice at a dose of 25 mg/kg
Format: ADME, organism-based
Parameters: dose 25 mg/kg, route intravenous
Details: mouse, in vivo, iv
How it was run: (§1)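 Nude mice were dosed at 25 mpk, intravenously or orally as the line states, in 20% aqueous hydroxypropyl-β-cyclodextrin or 0.4% aqueous methyl cellulose. Serum was sampled over 24 h. Each time point came from sera of different animals.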

AUC	Structure (SMILES)
20300 ng·h/mL	NC(=O)CN1CCC(CC(=O)N2CCC([C@H]3c4ncc(Br)cc4CCc4cc(Cl)cc(Br)c43)CC2)CC1
5950 ng·h/mL	CN(C)S(=O)(=O)N1CCC(CC(=O)N2CCC([C@H]3c4ncc(Br)cc4CCc4cc(Cl)cc(Br)c43)CC2)CC1
7530 ng·h/mL	CN(C)C(=O)C(=O)N1CCC(CC(=O)N2CCC([C@H]3c4ncc(Br)cc4CCc4cc(Cl)cc(Br)c43)CC2)CC1

System: not listed separately
Experiment: Area under curve was determined using 20%aqueous hydroxypropyl-beta-cyclodextrin (HPbetaCD) as vehicle. Compound was administered orally to nude mice at a dose of 25 mg/kg
Format: ADME, organism-based
Parameters: dose 25 mg/kg, route oral
Details: mouse, in vivo, po
How it was run: as §1

AUC	Structure (SMILES)
12200 ng·h/mL	NC(=O)CN1CCC(CC(=O)N2CCC([C@H]3c4ncc(Br)cc4CCc4cc(Cl)cc(Br)c43)CC2)CC1
100 ng·h/mL	CN(C)S(=O)(=O)N1CCC(CC(=O)N2CCC([C@H]3c4ncc(Br)cc4CCc4cc(Cl)cc(Br)c43)CC2)CC1

Biological target: T1, Protein farnesyltransferase (Homo sapiens, UniProt P49354+P49356)
Experiment: Inhibition of [3H]FPP incorporation into His6-H-Ras-CVLS by farnesyl transferase
Format: protein-complex assay
Details: not given

pIC50	Structure (SMILES)
8.68	NC(=O)CN1CCC(CC(=O)N2CCC([C@H]3c4ncc(Br)cc4CCc4cc(Cl)cc(Br)c43)CC2)CC1
8.11	CN(C)S(=O)(=O)N1CCC(CC(=O)N2CCC([C@H]3c4ncc(Br)cc4CCc4cc(Cl)cc(Br)c43)CC2)CC1

System: not listed separately
Experiment: Area under curve was determined using 20%aqueous hydroxypropyl-beta-cyclodextrin (HPbetaCD) as vehicle. Compound was administered orally to nude mice at a dose of 25 mg/kg (Run time = 7 hr)
Format: ADME, organism-based
Parameters: dose 25 mg/kg, route oral
Details: mouse, in vivo, po
How it was run: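 Nude mice received 25 mpk in 20% aqueous hydroxypropyl-β-cyclodextrin, by the route the line gives. Serum was collected over a shortened 7-h run rather than 24 h. Each time point used sera from different animals.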

AUC at 7 h	Structure (SMILES)
2260 ng·h/mL	CN(C)C(=O)C(=O)N1CCC(CC(=O)N2CCC([C@H]3c4ncc(Br)cc4CCc4cc(Cl)cc(Br)c43)CC2)CC1

System: not listed separately
Experiment: Maximum concentration (Cmax) using 20%aqueous hydroxypropyl-beta-cyclodextrin (HPbetaCD) as vehicle. compound was administered orally to nude mice at a dose of 25 mg/kg
Format: ADME, organism-based
Parameters: dose 25 mg/kg, route oral
Details: mouse, in vivo, po
How it was run: as §1

Cmax	Structure (SMILES)
1.94 µM	NC(=O)CN1CCC(CC(=O)N2CCC([C@H]3c4ncc(Br)cc4CCc4cc(Cl)cc(Br)c43)CC2)CC1
0.49 µM	CN(C)S(=O)(=O)N1CCC(CC(=O)N2CCC([C@H]3c4ncc(Br)cc4CCc4cc(Cl)cc(Br)c43)CC2)CC1
3.2 µM	CN(C)C(=O)C(=O)N1CCC(CC(=O)N2CCC([C@H]3c4ncc(Br)cc4CCc4cc(Cl)cc(Br)c43)CC2)CC1

Biological target: T1, Protein farnesyltransferase
Experiment: Effect on Ras processing in Cos-1 monkey kidney cells expressing either H-Ras-Val 12-CVLS or H-Ras-Val12.
Format: functional, cell-based, Cercopithecidae
Details: not given
How it was run: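 Ras processing was tested in Cos-1 monkey kidney cells transiently expressing H-Ras-Val12-CVLS or H-Ras-Val12. IC50 values are single-point determinations.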

pIC50	Structure (SMILES)
8.22	NC(=O)CN1CCC(CC(=O)N2CCC([C@H]3c4ncc(Br)cc4CCc4cc(Cl)cc(Br)c43)CC2)CC1
8.05	CN(C)S(=O)(=O)N1CCC(CC(=O)N2CCC([C@H]3c4ncc(Br)cc4CCc4cc(Cl)cc(Br)c43)CC2)CC1
8.00	CN(C)C(=O)C(=O)N1CCC(CC(=O)N2CCC([C@H]3c4ncc(Br)cc4CCc4cc(Cl)cc(Br)c43)CC2)CC1

System: not listed separately
Experiment: Half life was administered by using 20%aqueous hydroxypropyl-beta-cyclodextrin (HPbetaCD) as vehicle to nude mice at a dose of 25mpk,
Format: ADME, organism-based
Details: mouse, in vivo, 25 mg/kg

half-life	Structure (SMILES)
4 h	NC(=O)CN1CCC(CC(=O)N2CCC([C@H]3c4ncc(Br)cc4CCc4cc(Cl)cc(Br)c43)CC2)CC1
1.3 h	CN(C)S(=O)(=O)N1CCC(CC(=O)N2CCC([C@H]3c4ncc(Br)cc4CCc4cc(Cl)cc(Br)c43)CC2)CC1
1.04 h	CN(C)C(=O)C(=O)N1CCC(CC(=O)N2CCC([C@H]3c4ncc(Br)cc4CCc4cc(Cl)cc(Br)c43)CC2)CC1

System: NIH-3T3 (Mus musculus)
Experiment: inhibition of tumor colony formation in soft agar
Details: not given

Structure (SMILES)	pIC50
NC(=O)CN1CCC(CC(=O)N2CCC([C@H]3c4ncc(Br)cc4CCc4cc(Cl)cc(Br)c43)CC2)CC1	7.15
CN(C)S(=O)(=O)N1CCC(CC(=O)N2CCC([C@H]3c4ncc(Br)cc4CCc4cc(Cl)cc(Br)c43)CC2)CC1	7.00
CN(C)C(=O)C(=O)N1CCC(CC(=O)N2CCC([C@H]3c4ncc(Br)cc4CCc4cc(Cl)cc(Br)c43)CC2)CC1	6.92

System: not listed separately
Experiment: Bioavailability in mouse (nude) using 20% aqueous hydroxypropyl-beta-cyclodextrin (HPbetaCD) as vehicle 25 mg/kg
Format: ADME, organism-based
Details: nude, in vivo

bioavailability	Structure (SMILES)
60.2%	NC(=O)CN1CCC(CC(=O)N2CCC([C@H]3c4ncc(Br)cc4CCc4cc(Cl)cc(Br)c43)CC2)CC1
1.7%	CN(C)S(=O)(=O)N1CCC(CC(=O)N2CCC([C@H]3c4ncc(Br)cc4CCc4cc(Cl)cc(Br)c43)CC2)CC1
30%	CN(C)C(=O)C(=O)N1CCC(CC(=O)N2CCC([C@H]3c4ncc(Br)cc4CCc4cc(Cl)cc(Br)c43)CC2)CC1

System: not listed separately
Experiment: Maximum concentration (Cmax) using 20%aqueous hydroxypropyl-beta-cyclodextrin (HPbetaCD) as vehicle. compound was administered intravenously to nude mice at a dose of 25 mg/kg
Format: ADME, organism-based
Parameters: dose 25 mg/kg, route intravenous
Details: mouse, in vivo, iv
How it was run: as §1

Cmax	Structure (SMILES)
30 µM	NC(=O)CN1CCC(CC(=O)N2CCC([C@H]3c4ncc(Br)cc4CCc4cc(Cl)cc(Br)c43)CC2)CC1
30 µM	CN(C)S(=O)(=O)N1CCC(CC(=O)N2CCC([C@H]3c4ncc(Br)cc4CCc4cc(Cl)cc(Br)c43)CC2)CC1
26.3 µM	CN(C)C(=O)C(=O)N1CCC(CC(=O)N2CCC([C@H]3c4ncc(Br)cc4CCc4cc(Cl)cc(Br)c43)CC2)CC1
